Assay results taken from ChEMBL document CHEMBL1154983, “Arylpiperazine-containing pyrrole 3-carboxamide derivatives targeting serotonin 5-HT(2A), 5-HT(2C), and the serotonin transporter as a potential antidepressant” (Bioorg Med Chem Lett, 2010).
pIC50: −log10 of the molar value. Calls of active or inactive are those of the source. The calls are words filed in the database; no cut-off is given here.

Legend:
Rattus norvegicus [1] = assay: Dose normalized AUC (0 to infinity) in rat at 1 mg/kg, iv; format: ADME, organism-based; parameters: dose 1 mg/kg, route intravenous; conditions: in vivo
Summary of the method: (§1)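 Rats dosed once with the HCl salt, either i.v. at 1 mg/kg (n = 2 or 3) or orally at 5 mg/kg (n = 3). Plasma and brain levels were followed to derive Cmax, Clast, Tmax, t1/2, AUC, dose-normalised AUC, oral bioavailability (F) and the brain/plasma ratio.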

[2] = Elimination half life in rat at 5 mg/kg, po; format: ADME, organism-based; parameters: dose 5 mg/kg, route oral; conditions: in vivo, read-out: beta t1/2 (converted); summary of the method: as §1
[3] = Half life in rat plasma; format: ADME, cell-free; summary of the method: as §1
[4] = Half life in rat brain; format: ADME, tissue-based; summary of the method: as §1
[5] = Half life in rat at 1 mg/kg, iv; format: ADME, organism-based; parameters: dose 1 mg/kg, route intravenous; conditions: in vivo; summary of the method: as §1
Rattus norvegicus [6] = assay: Dose normalized AUCirlf in rat at 5 mg/kg, po; format: ADME, organism-based; parameters: dose 5 mg/kg, route oral; conditions: in vivo; summary of the method: as §1
[7] = Cmax in rat brain; format: ADME, organism-based; summary of the method: as §1
[8] = Tmax in rat brain; format: ADME, tissue-based; summary of the method: as §1
[9] = Cmax in rat at 1 mg/kg, iv; format: ADME, organism-based; parameters: dose 1 mg/kg, route intravenous; conditions: in vivo; summary of the method: as §1
[10] = Ratio of drug level in brain to plasma in rat; format: ADME, cell-free; summary of the method: as §1
Plasma = assay: Clast in rat plasma; format: ADME, cell-free; summary of the method: as §1
Rattus norvegicus [11] = assay: Clast in rat at 5 mg/kg, po; format: ADME, organism-based; parameters: dose 5 mg/kg, route oral; conditions: in vivo; summary of the method: as §1
[12] = Cmax in rat plasma; format: ADME, organism-based; summary of the method: as §1
Rattus norvegicus [13] = assay: Oral bioavailability in rat at 5 mg/kg; format: ADME, organism-based; conditions: in vivo; summary of the method: as §1
[14] = AUC in rat brain; format: ADME, tissue-based; summary of the method: as §1
Rattus norvegicus [15] = assay: Clast in rat at 1 mg/kg, iv; format: ADME, organism-based; parameters: dose 1 mg/kg, route intravenous; conditions: in vivo; summary of the method: as §1
Brain = assay: Clast in rat brain; format: ADME, tissue-based; conditions: in vivo; summary of the method: as §1
[16] = AUC in rat plasma; format: ADME, cell-free; summary of the method: as §1
[17] = Tmax in rat plasma; format: ADME, cell-free; summary of the method: as §1
[18] = Cmax in rat at 5 mg/kg, po; format: ADME, organism-based; parameters: dose 5 mg/kg, route oral; conditions: in vivo; summary of the method: as §1
[19] = Tmax in rat at 5 mg/kg, po; format: ADME, organism-based; parameters: dose 5 mg/kg, route oral; conditions: in vivo; summary of the method: as §1
Rattus norvegicus [20] = assay: AUC (0 to infinity) in rat at 1 mg/kg, iv; format: ADME, organism-based, Plasma; parameters: time infinity, dose 1 mg/kg, route intravenous; conditions: in vivo; summary of the method: as §1
[21] = target: T1, 5-hydroxytryptamine receptor 2C (Homo sapiens, UniProt P28335); assay: Displacement of [3H]mesulergine from human recombinant 5-HT2C receptor expressed in CHO-K1 cells after 60 mins by rapid filtration assay; format: cell-based
T1 sequence (P28335 whole entry): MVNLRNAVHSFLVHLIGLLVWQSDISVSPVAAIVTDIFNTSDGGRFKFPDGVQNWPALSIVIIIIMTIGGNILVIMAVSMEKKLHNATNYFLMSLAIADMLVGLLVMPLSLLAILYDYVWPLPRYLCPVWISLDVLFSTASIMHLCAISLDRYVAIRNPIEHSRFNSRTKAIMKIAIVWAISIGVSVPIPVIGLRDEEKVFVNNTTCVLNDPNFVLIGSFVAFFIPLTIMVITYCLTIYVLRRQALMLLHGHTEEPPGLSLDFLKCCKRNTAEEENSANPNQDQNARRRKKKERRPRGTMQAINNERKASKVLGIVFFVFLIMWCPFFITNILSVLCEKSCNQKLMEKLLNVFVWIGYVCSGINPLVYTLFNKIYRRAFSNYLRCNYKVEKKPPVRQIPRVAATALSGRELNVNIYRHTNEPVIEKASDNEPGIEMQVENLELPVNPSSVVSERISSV
Summary of the method: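 Frozen membranes were from CHO-K1 cells stably expressing human recombinant 5-HT2C, with 1.4 nM [3H]mesulergine. Buffer was 50 mM Tris–HCl pH 7.4, 4 mM CaCl2 and 0.1% ascorbic acid, with methiothepin for nonspecific binding. Incubation ran 60 min at 27 °C, stopped by rapid filtration through 0.5% PEI-presoaked glass-fibre filters.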

[22] = target: Sodium-dependent serotonin transporter (Homo sapiens, UniProt P31645); assay: Displacement of [3H]imipramine from human SERT expressed in HEK293 cells after 30 mins by rapid filtration assay; format: cell-based
Sequence of Sodium-dependent serotonin transporter (P31645 whole entry): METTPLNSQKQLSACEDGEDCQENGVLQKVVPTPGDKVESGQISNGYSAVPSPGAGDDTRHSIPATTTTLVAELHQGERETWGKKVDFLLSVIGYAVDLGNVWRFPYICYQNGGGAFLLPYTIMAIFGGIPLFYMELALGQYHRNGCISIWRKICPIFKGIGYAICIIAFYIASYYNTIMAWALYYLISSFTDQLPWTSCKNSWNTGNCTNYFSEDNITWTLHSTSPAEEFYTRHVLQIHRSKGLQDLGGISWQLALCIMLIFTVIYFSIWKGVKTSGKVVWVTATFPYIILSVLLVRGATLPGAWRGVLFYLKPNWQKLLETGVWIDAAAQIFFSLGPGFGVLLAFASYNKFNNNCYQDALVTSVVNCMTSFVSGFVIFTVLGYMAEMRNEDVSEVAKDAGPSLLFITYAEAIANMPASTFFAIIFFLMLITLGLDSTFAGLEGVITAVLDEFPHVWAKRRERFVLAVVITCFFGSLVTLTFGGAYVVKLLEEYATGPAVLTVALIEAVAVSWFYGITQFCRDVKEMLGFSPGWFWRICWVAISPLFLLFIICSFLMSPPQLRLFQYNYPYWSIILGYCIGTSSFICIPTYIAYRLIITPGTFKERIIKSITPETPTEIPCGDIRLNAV
Summary of the method: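 Frozen membranes were from HEK293 cells expressing human SERT, with 4 nM [3H]imipramine in 50 mM Tris–HCl pH 7.4, 120 mM NaCl and 5 mM KCl. Unlabelled imipramine defined nonspecific binding. Incubation ran 30 min at 27 °C, terminated by rapid filtration through 0.5% PEI-presoaked glass-fibre filters.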

[23] = target: 5-hydroxytryptamine receptor 2A (Homo sapiens, UniProt P28223); assay: Displacement of [3H]ketanserin from human recombinant 5-HT2A receptor expressed in CHO-K1 cells after 60 mins; format: cell-based
Sequence of 5-hydroxytryptamine receptor 2A (P28223 whole entry): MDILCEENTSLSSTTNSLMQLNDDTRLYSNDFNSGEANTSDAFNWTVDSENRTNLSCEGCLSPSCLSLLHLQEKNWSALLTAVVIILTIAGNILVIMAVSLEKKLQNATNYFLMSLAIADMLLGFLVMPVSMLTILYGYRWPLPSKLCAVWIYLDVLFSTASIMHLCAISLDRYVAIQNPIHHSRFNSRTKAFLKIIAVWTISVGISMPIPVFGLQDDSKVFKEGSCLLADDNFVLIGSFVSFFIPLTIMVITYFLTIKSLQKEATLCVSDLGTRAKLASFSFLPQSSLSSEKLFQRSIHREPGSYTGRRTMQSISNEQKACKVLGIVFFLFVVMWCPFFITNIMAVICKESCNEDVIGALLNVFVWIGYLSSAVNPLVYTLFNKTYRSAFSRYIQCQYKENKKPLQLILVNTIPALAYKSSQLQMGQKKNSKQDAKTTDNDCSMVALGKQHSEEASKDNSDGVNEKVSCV
Summary of the method: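 Membranes were from CHO-K1 cells stably expressing 5-HT2A. Radioligand was at 1 nM, with mianserin defining nonspecific binding. Incubation ran 60 min at 27 °C in 50 mM Tris–HCl pH 7.4 with 4 mM CaCl2 and 0.1% ascorbic acid. Harvesting was by filtration through glass-fibre filters presoaked in 0.5% PEI.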

D(2) dopamine receptor = D(2) dopamine receptor (Homo sapiens, UniProt P14416); assay: Inhibition of dopamine D2 receptor
Sequence of D(2) dopamine receptor (P14416 whole entry): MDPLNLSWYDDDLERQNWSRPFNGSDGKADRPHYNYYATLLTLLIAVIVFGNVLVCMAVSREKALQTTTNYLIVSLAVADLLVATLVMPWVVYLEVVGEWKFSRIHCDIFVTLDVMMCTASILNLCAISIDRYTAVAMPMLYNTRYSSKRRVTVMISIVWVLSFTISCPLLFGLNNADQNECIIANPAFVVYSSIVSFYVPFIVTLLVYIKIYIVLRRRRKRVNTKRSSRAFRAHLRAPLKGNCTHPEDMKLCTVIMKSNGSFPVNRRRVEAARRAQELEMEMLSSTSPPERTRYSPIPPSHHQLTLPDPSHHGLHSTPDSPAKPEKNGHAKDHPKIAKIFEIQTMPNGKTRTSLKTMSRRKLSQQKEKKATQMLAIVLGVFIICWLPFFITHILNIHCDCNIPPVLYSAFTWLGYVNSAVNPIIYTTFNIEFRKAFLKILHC

Mus musculus [24] = assay: Antidepressant activity in mouse assessed as decrease in duration of immobility at 25 mg/kg, po during final 5 mins of the 6 mins session by forced swimming test; format: functional; parameters: scale not given: the % may be the effect or the level left
Summary of the method: (§2)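 Mice swam 10 min in a 25-cm glass cylinder (10 cm diameter) holding 15 cm of water at 23 1 °C. Twenty-four hours later, drug was given po 60 min before retesting. Immobility (floating upright with only small movements keeping head above water) was totalled over the last 5 min of the 6-min test.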

[25] = target: T2, 5-hydroxytryptamine receptor 1A (Homo sapiens, UniProt P08908); assay: Inhibition of 5HT1A receptor
T2 sequence (P08908 whole entry): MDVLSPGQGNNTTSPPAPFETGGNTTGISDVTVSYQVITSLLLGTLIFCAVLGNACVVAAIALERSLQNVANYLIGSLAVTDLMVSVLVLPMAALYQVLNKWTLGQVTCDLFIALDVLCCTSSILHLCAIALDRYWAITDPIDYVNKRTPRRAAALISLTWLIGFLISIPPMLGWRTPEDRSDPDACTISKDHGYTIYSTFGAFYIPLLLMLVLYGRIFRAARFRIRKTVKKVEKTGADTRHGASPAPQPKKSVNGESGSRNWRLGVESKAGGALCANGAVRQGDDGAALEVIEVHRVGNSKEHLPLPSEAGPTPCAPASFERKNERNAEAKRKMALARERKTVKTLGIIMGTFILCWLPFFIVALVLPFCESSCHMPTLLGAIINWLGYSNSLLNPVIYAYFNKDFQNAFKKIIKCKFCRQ

[26] = target: 5-hydroxytryptamine receptor 6 (Homo sapiens, UniProt P50406); assay: Inhibition of 5HT6 receptor
Sequence of 5-hydroxytryptamine receptor 6 (P50406 whole entry): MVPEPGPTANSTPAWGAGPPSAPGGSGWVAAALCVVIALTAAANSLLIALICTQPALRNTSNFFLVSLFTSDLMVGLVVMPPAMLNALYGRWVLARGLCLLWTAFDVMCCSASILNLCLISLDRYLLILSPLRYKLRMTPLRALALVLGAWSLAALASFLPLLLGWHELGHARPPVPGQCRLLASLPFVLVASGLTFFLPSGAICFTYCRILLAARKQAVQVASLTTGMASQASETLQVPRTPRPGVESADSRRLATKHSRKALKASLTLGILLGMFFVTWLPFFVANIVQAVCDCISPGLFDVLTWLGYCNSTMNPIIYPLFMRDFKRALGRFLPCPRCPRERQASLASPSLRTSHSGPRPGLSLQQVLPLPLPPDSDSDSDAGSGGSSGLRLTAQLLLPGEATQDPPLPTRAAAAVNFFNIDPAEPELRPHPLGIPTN

Mus musculus [27] = assay: Antidepressant activity in mouse assessed as decrease in duration of immobility at 10 mg/kg, po during final 5 mins of the 6 mins session by forced swimming test; format: functional; parameters: scale not given: the % may be the effect or the level left; summary of the method: as §2
[28] = target: 5-hydroxytryptamine receptor 7 (Homo sapiens, UniProt P34969); assay: Inhibition of 5HT7 receptor
Sequence of 5-hydroxytryptamine receptor 7 (P34969 whole entry): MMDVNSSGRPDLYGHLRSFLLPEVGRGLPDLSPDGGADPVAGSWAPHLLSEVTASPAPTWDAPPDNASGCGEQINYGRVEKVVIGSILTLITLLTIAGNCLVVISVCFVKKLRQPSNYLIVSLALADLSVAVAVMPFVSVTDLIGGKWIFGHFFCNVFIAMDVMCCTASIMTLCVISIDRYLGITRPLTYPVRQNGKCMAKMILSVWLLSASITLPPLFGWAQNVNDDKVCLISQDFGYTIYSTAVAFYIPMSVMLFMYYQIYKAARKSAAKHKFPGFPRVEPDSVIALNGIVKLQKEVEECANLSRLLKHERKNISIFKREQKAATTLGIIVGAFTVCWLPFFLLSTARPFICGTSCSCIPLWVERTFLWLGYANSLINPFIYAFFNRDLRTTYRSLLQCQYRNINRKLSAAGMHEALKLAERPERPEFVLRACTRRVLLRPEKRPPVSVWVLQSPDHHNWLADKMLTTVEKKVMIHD

D(3) dopamine receptor = D(3) dopamine receptor (Homo sapiens, UniProt P35462); assay: Inhibition of dopamine D3 receptor
Sequence of D(3) dopamine receptor (P35462 whole entry): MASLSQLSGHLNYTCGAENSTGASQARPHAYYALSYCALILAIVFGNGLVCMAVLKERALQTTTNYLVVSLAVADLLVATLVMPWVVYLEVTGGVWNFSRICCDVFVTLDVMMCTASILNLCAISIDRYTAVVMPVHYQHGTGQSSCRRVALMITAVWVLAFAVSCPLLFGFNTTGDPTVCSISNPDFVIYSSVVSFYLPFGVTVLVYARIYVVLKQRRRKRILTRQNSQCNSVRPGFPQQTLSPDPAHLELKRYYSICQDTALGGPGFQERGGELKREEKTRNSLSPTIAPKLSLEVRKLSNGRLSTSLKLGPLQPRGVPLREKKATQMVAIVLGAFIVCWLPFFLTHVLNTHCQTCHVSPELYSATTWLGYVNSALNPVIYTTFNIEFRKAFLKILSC

D(4) dopamine receptor = target: T3, D(4) dopamine receptor (Homo sapiens, UniProt P21917); assay: Inhibition of dopamine D4 receptor
T3 sequence (P21917 whole entry): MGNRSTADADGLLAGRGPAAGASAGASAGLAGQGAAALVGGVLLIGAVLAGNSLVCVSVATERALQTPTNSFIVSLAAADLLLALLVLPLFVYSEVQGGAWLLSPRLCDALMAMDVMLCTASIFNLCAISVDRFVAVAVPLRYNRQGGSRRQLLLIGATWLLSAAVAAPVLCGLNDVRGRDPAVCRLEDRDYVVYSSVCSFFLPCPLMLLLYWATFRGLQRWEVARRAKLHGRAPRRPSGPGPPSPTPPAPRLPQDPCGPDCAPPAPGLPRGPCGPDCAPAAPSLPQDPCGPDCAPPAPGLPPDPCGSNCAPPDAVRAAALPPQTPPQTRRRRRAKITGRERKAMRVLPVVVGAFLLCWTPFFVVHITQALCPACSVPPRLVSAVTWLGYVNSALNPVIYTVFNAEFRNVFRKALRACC

Mus musculus [29] = assay: Antidepressant activity in mouse assessed as decrease in duration of immobility at 100 mg/kg, po during final 5 mins of the 6 mins session by forced swimming test; format: functional; summary of the method: as §2
Mus musculus [30] = assay: Antidepressant activity in mouse assessed as decrease in duration of immobility at 50 mg/kg, po during final 5 mins of the 6 mins session by forced swimming test; format: functional, organism-based; parameters: dose 50 mg/kg
Summary of the method: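 Mice swim for 10 min in a 25-cm glass cylinder (10 cm diameter) holding 15 cm of water at 23 ± 1 °C. They are retested 24 h later for 6 min. Compound is suspended in 3% Tween 80 and given orally 60 min before the test. Total immobility time (floating upright, only small head-keeping movements) is scored over the last 5 min. Means ± S.E.M.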

Compound Cc1[nH]c(-c2ccccc2)cc1C(=O)NCCCN1CCN(c2cccc(Cl)c2Cl)CC1.Cl has an AUC/dose (Rattus norvegicus [1]) of 20.945 µg·min/mL, a half-life [2] of 2.52 h and a half-life [3] of 1.97 h. It also gave a half-life [4] of 3.42 h, a half-life [5] of 1.76 h and an AUC/dose (Rattus norvegicus [6]) of 12.783 µg·min/mL. For the same compound, the Cmax [7] was 90 ng/mL, the Tmax [8] was 2 h and the Cmax [9] was 690 ng/mL. For the same compound, the Kp [10] was 46, the Clast (Plasma) was 100 ng/mL and the Clast (Rattus norvegicus [11]) was 1 ng/mL. For the same compound, the Cmax [12] was 190 ng/mL, the F (Rattus norvegicus [13]) was 61.03% and the AUC [14] was 247 ng·h/mL. It also gave a Clast (Rattus norvegicus [15]) of 4 ng/mL, a Clast (Brain) of 60 ng/mL and an AUC [16] of 538 ng·h/mL. For the same compound, the Tmax [17] was 2 h, the Cmax [18] was 245 ng/mL and the Tmax [19] was 1.17 h. For the same compound, the AUC (Rattus norvegicus [20]) was 20.945 µg·min/mL.
Compound Cc1cccc(N2CCN(CCCNC(=O)c3cc(-c4ccccc4)n(N4CCCCC4)c3C)CC2)c1C has a pIC50 [21] of 6.38, a pIC50 [22] of 7.04 and a pIC50 [23] of 6.88.
For CCCn1c(-c2ccccc2)cc(C(=O)NCCCN2CCN(c3cccc(Cl)c3Cl)CC2)c1C, the pIC50 (D(2) dopamine receptor) was 5.43, the Activity (Mus musculus [24]) was <50% and the pIC50 [25] was 7.03. For the same compound, the pIC50 [26] was 5.72, the Activity (Mus musculus [27]) was 80% and the pIC50 [28] was 6.39. The pIC50 (D(3) dopamine receptor) was 5.97 and the pIC50 (D(4) dopamine receptor) was 6.19.
In the case of Cc1[nH]c(-c2ccccc2)cc1C(=O)NCCCN1CCN(c2cccc(Cl)c2Cl)CC1, the Activity (Mus musculus [29]) was “Active” and the Activity (Mus musculus [27]) was “inactive”.
Work on Cc1c(C(=O)NCCCN2CCN(c3cccc(Cl)c3Cl)CC2)cc(-c2ccccc2)n1-c1ccc(F)cc1 yielded a pIC50 [28] of 6.28.
With Cc1cccc(N2CCN(CCCNC(=O)c3cc(-c4ccccc4)n(C)c3C)CC2)c1C the Activity (Mus musculus [30]) was “Active”.
In the case of CCCn1c(-c2ccccc2)cc(C(=O)NCCCN2CCN(c3cccc(C)c3C)CC2)c1C, the pIC50 [21] was 6.65, the pIC50 [22] was 7.12 and the pIC50 [23] was 6.89.
For CCn1c(-c2ccccc2)cc(C(=O)NCCCN2CCN(c3cccc(C)c3C)CC2)c1C, the Activity (Mus musculus [30]) was “Active”.
For CCn1c(-c2ccccc2)cc(C(=O)NCCCN2CCN(c3cccc(Cl)c3)CC2)c1C, the Activity (Mus musculus [29]) was “inactive”.
